Calls of active or inactive are those of the source.
Experiments:
Rattus norvegicus [1] = assay: Percent growth hormone releasing activity in anesthetized rat relative to hpGRF (1-29)NH2; Not active; assay type: functional, organism-based
In short: (§1)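 In pentobarbital-anesthetized male Charles River rats (6–9/group), two subcutaneous analogue doses and GRF(1-29)NH₂ reference doses were given. Plasma GH was measured by radioimmunoassay in jugular blood taken 15 min post-injection. Relative potency with 95% confidence limits came from a four-point assay design by Pugsley's method. Not active means no activity at the doses tested.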

Rattus norvegicus [2] = assay: Percent growth hormone releasing activity in anesthetized rat relative to hpGRF (1-29)NH2; assay type: functional; in short: as §1
Rattus norvegicus [3] = assay: Effect on plasma growth hormone in anesthetized rat at a dose of 5 ug/100 g of body weight; assay type: functional
In short: (§2)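 Male Charles River rats (175–350 g) anesthetized with sodium pentobarbital (6 mg/100 g body wt); 30 min later, 6–9 per group received a single subcutaneous 0.5-mL injection of saline, GRF(1-29)NH₂ reference, or one of two analogue doses. Jugular vein blood was drawn 15 min post-injection, and plasma GH was measured by radioimmunoassay, reported as ng/mL ± SE.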

Rattus norvegicus [4] = assay: Effect on plasma growth hormone in anesthetized rat at a dose of 25 ug/100 g of body weight; assay type: functional; in short: as §2
Rattus norvegicus [5] = assay: Effect on plasma growth hormone in anesthetized rat at a dose of 10 ug/100 g of body weight; assay type: functional; in short: as §2

SMILES | Activity (Rattus norvegicus [1]) | Activity (Rattus norvegicus [2]) [%] | Activity (Rattus norvegicus [3]) [ng/mL] | Activity (Rattus norvegicus [4]) [ng/mL] | other results
CC[C@H](C)[C@H](NC(=O)[C@H](C)NC(=O)[C@H](CC(=O)O)NC(=O)[C@@H](C)NC(=O)[C@@H](Cc1ccc(O)cc1)NC(C)=O)C(=O)N[C@@H](Cc1ccccc1)C(=O)N[C@H](C(=O)N[C@@H](CC(N)=O)C(=O)N[C@@H](CO)C(=O)N[C@@H](Cc1ccc(O)cc1)C(=O)N[C@@H](CCCN=C(N)N)C(=O)N[C@@H](CCCCN)C(=O)N[C@H](C(=O)N[C@@H](CC(C)C)C(=O)NCC(=O)N[C@@H](CCC(N)=O)C(=O)N[C@@H](CC(C)C)C(=O)N[C@@H](CO)C(=O)N[C@@H](C)C(=O)N[C@@H](CCCN=C(N)N)C(=O)N[C@@H](CCCCN)C(=O)N[C@@H](CC(C)C)C(=O)N[C@@H](CC(C)C)C(=O)N[C@@H](CCC(N)=O)C(=O)N[C@@H](CC(=O)O)C(=O)N[C@H](C(=O)N[C@@H](CCSC)C(=O)N[C@@H](CO)C(=O)N[C@@H](CCCN=C(N)N)C(N)=O)[C@@H](C)CC)C(C)C)[C@@H](C)O (stereo in doubt; 6) [listing 1 of 2 here] | inactive |  |  |  | 
CC[C@H](C)[C@H](NC(=O)[C@H](C)NC(=O)[C@H](CC(=O)O)NC(=O)[C@@H](C)NC(=O)[C@@H](Cc1ccc(O)cc1)NC(C)=O)C(=O)N[C@@H](Cc1ccccc1)C(=O)N[C@H](C(=O)N[C@@H](CC(N)=O)C(=O)N[C@@H](CO)C(=O)N[C@@H](Cc1ccc(O)cc1)C(=O)N[C@@H](CCCN=C(N)N)C(=O)N[C@@H](CCCCN)C(=O)N[C@H](C(=O)N[C@@H](CC(C)C)C(=O)NCC(=O)N[C@@H](CCC(N)=O)C(=O)N[C@@H](CC(C)C)C(=O)N[C@@H](CO)C(=O)N[C@@H](C)C(=O)N[C@@H](CCCN=C(N)N)C(=O)N[C@@H](CCCCN)C(=O)N[C@@H](CC(C)C)C(=O)N[C@@H](CC(C)C)C(=O)N[C@@H](CCC(N)=O)C(=O)N[C@@H](CC(=O)O)C(=O)N[C@H](C(=O)N[C@@H](CCSC)C(=O)N[C@@H](CO)C(=O)N[C@@H](CCCN=C(N)N)C(N)=O)[C@@H](C)CC)C(C)C)[C@@H](C)O (stereo in doubt; 4) |  | 110 | 805 | 2234 | 
CC[C@H](C)[C@H](NC(=O)[C@H](C)NC(=O)[C@H](CC(=O)O)NC(=O)[C@@H](C)NC(=O)[C@@H](Cc1ccc(O)cc1)NC(C)=O)C(=O)N[C@@H](Cc1ccccc1)C(=O)N[C@H](C(=O)N[C@@H](CC(N)=O)C(=O)N[C@@H](CO)C(=O)N[C@@H](Cc1ccc(O)cc1)C(=O)N[C@@H](CCCN=C(N)N)C(=O)N[C@@H](CCCCN)C(=O)N[C@H](C(=O)N[C@@H](CC(C)C)C(=O)NCC(=O)N[C@@H](CCC(N)=O)C(=O)N[C@@H](CC(C)C)C(=O)N[C@@H](CO)C(=O)N[C@@H](C)C(=O)N[C@@H](CCCN=C(N)N)C(=O)N[C@@H](CCCCN)C(=O)N[C@@H](CC(C)C)C(=O)N[C@@H](CC(C)C)C(=O)N[C@@H](CCC(N)=O)C(=O)N[C@@H](CC(=O)O)C(=O)N[C@H](C(=O)N[C@@H](CCSC)C(=O)N[C@@H](CO)C(=O)N[C@@H](CCCN=C(N)N)C(N)=O)[C@@H](C)CC)C(C)C)[C@@H](C)O (stereo in doubt; 1) |  | 993 |  |  | 
CC[C@H](C)[C@H](NC(=O)[C@H](C)NC(=O)[C@H](CC(=O)O)NC(=O)[C@@H](C)NC(=O)[C@@H](Cc1ccc(O)cc1)NC(C)=O)C(=O)N[C@@H](Cc1ccccc1)C(=O)N[C@H](C(=O)N[C@@H](CC(N)=O)C(=O)N[C@@H](CO)C(=O)N[C@@H](Cc1ccc(O)cc1)C(=O)N[C@@H](CCCN=C(N)N)C(=O)N[C@@H](CCCCN)C(=O)N[C@H](C(=O)N[C@@H](CC(C)C)C(=O)NCC(=O)N[C@@H](CCC(N)=O)C(=O)N[C@@H](CC(C)C)C(=O)N[C@@H](CO)C(=O)N[C@@H](C)C(=O)N[C@@H](CCCN=C(N)N)C(=O)N[C@@H](CCCCN)C(=O)N[C@@H](CC(C)C)C(=O)N[C@@H](CC(C)C)C(=O)N[C@@H](CCC(N)=O)C(=O)N[C@@H](CC(=O)O)C(=O)N[C@H](C(=O)N[C@@H](CCSC)C(=O)N[C@@H](CO)C(=O)N[C@@H](CCCN=C(N)N)C(N)=O)[C@@H](C)CC)C(C)C)[C@@H](C)O (stereo in doubt; 7) [listing 1 of 2 here] |  |  | 213 | 328 | 
CC[C@H](C)[C@H](NC(=O)[C@H](C)NC(=O)[C@H](CC(=O)O)NC(=O)[C@@H](C)NC(=O)[C@@H](Cc1ccc(O)cc1)NC(C)=O)C(=O)N[C@@H](Cc1ccccc1)C(=O)N[C@H](C(=O)N[C@@H](CC(N)=O)C(=O)N[C@@H](CO)C(=O)N[C@@H](Cc1ccc(O)cc1)C(=O)N[C@@H](CCCN=C(N)N)C(=O)N[C@@H](CCCCN)C(=O)N[C@H](C(=O)N[C@@H](CC(C)C)C(=O)NCC(=O)N[C@@H](CCC(N)=O)C(=O)N[C@@H](CC(C)C)C(=O)N[C@@H](CO)C(=O)N[C@@H](C)C(=O)N[C@@H](CCCN=C(N)N)C(=O)N[C@@H](CCCCN)C(=O)N[C@@H](CC(C)C)C(=O)N[C@@H](CC(C)C)C(=O)N[C@@H](CCC(N)=O)C(=O)N[C@@H](CC(=O)O)C(=O)N[C@H](C(=O)N[C@@H](CCSC)C(=O)N[C@@H](CO)C(=O)N[C@@H](CCCN=C(N)N)C(N)=O)[C@@H](C)CC)C(C)C)[C@@H](C)O (stereo in doubt; 7) [listing 2 of 2 here] | inactive |  |  |  | 
CC[C@H](C)[C@H](NC(=O)[C@H](C)NC(=O)[C@H](CC(=O)O)NC(=O)[C@@H](C)NC(=O)[C@@H](Cc1ccc(O)cc1)NC(C)=O)C(=O)N[C@@H](Cc1ccccc1)C(=O)N[C@H](C(=O)N[C@@H](CC(N)=O)C(=O)N[C@@H](CO)C(=O)N[C@@H](Cc1ccc(O)cc1)C(=O)N[C@@H](CCCN=C(N)N)C(=O)N[C@@H](CCCCN)C(=O)N[C@H](C(=O)N[C@@H](CC(C)C)C(=O)NCC(=O)N[C@@H](CCC(N)=O)C(=O)N[C@@H](CC(C)C)C(=O)N[C@@H](CO)C(=O)N[C@@H](C)C(=O)N[C@@H](CCCN=C(N)N)C(=O)N[C@@H](CCCCN)C(=O)N[C@@H](CC(C)C)C(=O)N[C@@H](CC(C)C)C(=O)N[C@@H](CCC(N)=O)C(=O)N[C@@H](CC(=O)O)C(=O)N[C@H](C(=O)N[C@@H](CCSC)C(=O)N[C@@H](CO)C(=O)N[C@@H](CCCN=C(N)N)C(N)=O)[C@@H](C)CC)C(C)C)[C@@H](C)O (stereo in doubt; 6) [listing 2 of 2 here] |  |  | 324 | 374 | 
CC[C@H](C)[C@H](NC(=O)[C@H](C)NC(=O)[C@H](CC(=O)O)NC(=O)[C@@H](C)NC(=O)[C@@H](N)Cc1ccc(O)cc1)C(=O)N[C@@H](Cc1ccccc1)C(=O)N[C@H](C(=O)N[C@@H](CC(N)=O)C(=O)N[C@@H](CO)C(=O)N[C@@H](Cc1ccc(O)cc1)C(=O)N[C@@H](CCCN=C(N)N)C(=O)N[C@@H](CCCCN)C(=O)N[C@H](C(=O)N[C@@H](CC(C)C)C(=O)NCC(=O)N[C@@H](CCC(N)=O)C(=O)N[C@@H](CC(C)C)C(=O)N[C@@H](CO)C(=O)N[C@@H](C)C(=O)N[C@@H](CCCN=C(N)N)C(=O)N[C@@H](CCCCN)C(=O)N[C@@H](CC(C)C)C(=O)N[C@@H](CC(C)C)C(=O)N[C@@H](CCC(N)=O)C(=O)N[C@@H](CC(=O)O)C(=O)N[C@H](C(=O)N[C@@H](CCSC)C(=O)N[C@@H](CO)C(=O)N[C@@H](CCCN=C(N)N)C(N)=O)[C@@H](C)CC)C(C)C)[C@@H](C)O |  | 5146 |  |  | 
CC[C@H](C)[C@H](NC(=O)[C@H](C)NC(=O)[C@H](CC(=O)O)NC(=O)[C@@H](C)NC(=O)[C@@H](Cc1ccc(O)cc1)NC(C)=O)C(=O)N[C@@H](Cc1ccccc1)C(=O)N[C@H](C(=O)N[C@@H](CC(N)=O)C(=O)N[C@@H](CO)C(=O)N[C@@H](Cc1ccc(O)cc1)C(=O)N[C@@H](CCCN=C(N)N)C(=O)N[C@@H](CCCCN)C(=O)N[C@H](C(=O)N[C@@H](CC(C)C)C(=O)NCC(=O)N[C@@H](CCC(N)=O)C(=O)N[C@@H](CC(C)C)C(=O)N[C@@H](CO)C(=O)N[C@@H](C)C(=O)N[C@@H](CCCN=C(N)N)C(=O)N[C@@H](CCCCN)C(=O)N[C@@H](CC(C)C)C(=O)N[C@@H](CC(C)C)C(=O)N[C@@H](CCC(N)=O)C(=O)N[C@@H](CC(=O)O)C(=O)N[C@H](C(=O)N[C@@H](CCSC)C(=O)N[C@@H](CO)C(=O)N[C@@H](CCCN=C(N)N)C(N)=O)[C@@H](C)CC)C(C)C)[C@@H](C)O (stereo in doubt; 3) |  | 670 |  |  | 
CC[C@H](C)[C@H](NC(=O)[C@H](C)NC(=O)[C@H](CC(=O)O)NC(=O)[C@H](C)NC(=O)[C@H](Cc1ccc(O)cc1)NC(C)=O)C(=O)N[C@@H](Cc1ccccc1)C(=O)N[C@H](C(=O)N[C@@H](CC(N)=O)C(=O)N[C@@H](CO)C(=O)N[C@@H](Cc1ccc(O)cc1)C(=O)N[C@@H](CCCN=C(N)N)C(=O)N[C@@H](CCCCN)C(=O)N[C@H](C(=O)N[C@@H](CC(C)C)C(=O)NCC(=O)N[C@@H](CCC(N)=O)C(=O)N[C@@H](CC(C)C)C(=O)N[C@@H](CO)C(=O)N[C@@H](C)C(=O)N[C@@H](CCCN=C(N)N)C(=O)N[C@@H](CCCCN)C(=O)N[C@@H](CC(C)C)C(=O)N[C@@H](CC(C)C)C(=O)N[C@@H](CCC(N)=O)C(=O)N[C@@H](CC(=O)O)C(=O)N[C@H](C(=O)N[C@@H](CCSC)C(=O)N[C@@H](CO)C(=O)N[C@@H](CCCN=C(N)N)C(N)=O)[C@@H](C)CC)C(C)C)[C@@H](C)O |  | 1224 |  |  | 
CC[C@H](C)[C@H](NC(=O)[C@H](C)NC(=O)[C@H](CC(=O)O)NC(=O)[C@@H](Cc1ccccc1)NC(=O)[C@H](Cc1ccc(O)cc1)NC(C)=O)C(=O)N[C@@H](Cc1ccccc1)C(=O)N[C@H](C(=O)N[C@@H](CC(N)=O)C(=O)N[C@@H](CO)C(=O)N[C@@H](Cc1ccc(O)cc1)C(=O)N[C@@H](CCCN=C(N)N)C(=O)N[C@@H](CCCCN)C(=O)N[C@H](C(=O)N[C@@H](CC(C)C)C(=O)NCC(=O)N[C@@H](CCC(N)=O)C(=O)N[C@@H](CC(C)C)C(=O)N[C@@H](CO)C(=O)N[C@@H](C)C(=O)N[C@@H](CCCN=C(N)N)C(=O)N[C@@H](CCCCN)C(=O)N[C@@H](CC(C)C)C(=O)N[C@@H](CC(C)C)C(=O)N[C@@H](CCC(N)=O)C(=O)N[C@@H](CC(=O)O)C(=O)N[C@H](C(=O)N[C@@H](CCSC)C(=O)N[C@@H](CO)C(=O)N[C@@H](CCCN=C(N)N)C(N)=O)[C@@H](C)CC)C(C)C)[C@@H](C)O | inactive |  | 475 |  | Activity (Rattus norvegicus [5]): 422 ng/mL

From ChEMBL document CHEMBL1122887, “Structure-activity studies on the N-terminal region of growth hormone releasing factor” (1985)
